From ChEMBL document CHEMBL1131324 (J Med Chem, 1998)
pKi: −log10 of the molar value.

Tests used:
[1] = target: T1, 5-hydroxytryptamine receptor 1B (Homo sapiens, UniProt P28222); assay: Binding affinity for human 5-hydroxytryptamine 1B receptor
[2] = target: 5-hydroxytryptamine receptor 1D (Homo sapiens, UniProt P28221); assay: Binding affinity for human 5-hydroxytryptamine 1D receptor
[3] = target: T1, 5-hydroxytryptamine receptor 1B; assay: Effect of compound on [35S]GTP-gamma-S, radioligand binding CHO cells expressing human 5-hydroxytryptamine 1B receptor; format: functional, cell-based
[4] = target: 5-hydroxytryptamine receptor 2A (Homo sapiens, UniProt P28223); assay: Binding affinity for human 5-hydroxytryptamine 2A receptor
Sequence of 5-hydroxytryptamine receptor 2A (P28223 whole entry): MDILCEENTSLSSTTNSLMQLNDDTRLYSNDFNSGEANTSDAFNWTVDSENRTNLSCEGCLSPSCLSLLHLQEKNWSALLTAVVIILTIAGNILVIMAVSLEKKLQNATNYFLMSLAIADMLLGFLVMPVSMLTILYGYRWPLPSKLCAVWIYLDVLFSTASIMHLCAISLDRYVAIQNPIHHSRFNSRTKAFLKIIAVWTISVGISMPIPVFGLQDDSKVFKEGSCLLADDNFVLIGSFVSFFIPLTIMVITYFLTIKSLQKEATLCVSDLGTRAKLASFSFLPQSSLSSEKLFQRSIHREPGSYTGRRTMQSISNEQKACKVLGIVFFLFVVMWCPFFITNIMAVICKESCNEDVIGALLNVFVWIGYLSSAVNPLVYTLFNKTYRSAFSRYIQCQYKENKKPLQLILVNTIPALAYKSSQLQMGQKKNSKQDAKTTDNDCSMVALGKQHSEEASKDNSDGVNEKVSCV
Method in brief: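 Human cloned receptor expressed in HEK 293 cells; displacement of [³H]ketanserin in 50 mM Tris-HCl (pH 7.7 at 25 °C). Test compound over a concentration range, 30-45 min at 37 °C; filtration with ice-cold buffer wash, bound label by scintillation counting; pKi reported as mean (SEM, n) or individual values where n = 2.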

Cavia porcellus [5] = species: Cavia porcellus; assay: Mean maximum temperature drop on SK & F 99101H (-1.22(0.27)) -induced Hypothermia at 8 hr postdose treatment(* p< 0.05 vs SK & F 99101H controls).; format: functional
Method in brief: (§1)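 Male Dunkin-Hartley guinea pigs, n = 6/group. Compound given 5.0 mg/kg po, then SK&F 99101H 30 mg/kg ip at 2, 4, 8 or 24 h postdose; 8 and 24 h data come from a second independent experiment. Rectal temperature measured by probe 4–5 cm deep. Mean maximum temperature drop, also expressed as % of SK&F 99101H controls.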

Cavia porcellus [6] = assay: Body temperature drop at 2.2 mg/kg po dosage in Guinea pig.; format: functional
Cavia porcellus [7] = species: Cavia porcellus; assay: (§2) Compound was tested for % of SK & F 99101H controls on induced Hypothermia at 4 h postdose treatment.; format: functional; method in brief: as §1
[8] = target: T2, Serotonin 1 receptors; 5-HT1B & 5-HT1D (Homo sapiens) (UniProt P28222+P28221); settings: Cavia porcellus; 3.0 mg/kg
[9] = target: Muscarinic acetylcholine receptor M2 (Homo sapiens, UniProt P08172); assay: Compound was tested for binding affinity against human cloned Muscarinic acetylcholine receptor M2
Method in brief: (§3)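 Radioligand competition run to literature procedures, giving pKi. Receptor preparation incubated with radioligand and a range of test concentrations for 30–45 min at 37 °C. Rapid filtration, ice-cold buffer wash, dried filters scintillation-counted. Mean ± SEM, or individual values where n = 2.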

[10] = target: T2, Serotonin 1 receptors; 5-HT1B & 5-HT1D (Homo sapiens); settings: Cavia porcellus; 1.0 mg/kg
[11] = target: T2, Serotonin 1 receptors; 5-HT1B & 5-HT1D (Homo sapiens); settings: Cavia porcellus
[12] = target: Alpha-1B adrenergic receptor (Rattus norvegicus, UniProt P15823); assay: Compound was tested for binding affinity against Alpha-1B adrenergic receptor (rat liver, [3H] prazosin); method in brief: as §3
[13] = target: T2, Serotonin 1 receptors; 5-HT1B & 5-HT1D (Homo sapiens); settings: Cavia porcellus; remark: listed apart in the source
Histamine H1 receptor = Histamine H1 receptor (Cavia porcellus, UniProt P31389); assay: Compound was tested for binding affinity against Histamine H1 receptor.; method in brief: as §3
[14] = target: 5-hydroxytryptamine receptor 1E (Homo sapiens, UniProt P28566); assay: Compound was tested for binding affinity against human 5-hydroxytryptamine 1E receptor
Method in brief: (§4)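 Competition binding giving pKi. Human cloned 5-HT1A in HEK 293 cells vs [3H]-8-OH-DPAT; human 5-HT1E and 5-HT1F in CHO cells vs [3H]-5-HT. Radioligand with a concentration range of test compound, 30–45 min at 37 °C. Rapid filtration, ice-cold buffer wash, scintillation counting. Mean ± SEM, or individual values where n = 2.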

Histamine H2 receptor = Histamine H2 receptor (Cavia porcellus, UniProt P47747); assay: Compound was tested for binding affinity towards Histamine H2 receptor; method in brief: as §3
Sequence of Histamine H2 receptor (P47747 whole entry): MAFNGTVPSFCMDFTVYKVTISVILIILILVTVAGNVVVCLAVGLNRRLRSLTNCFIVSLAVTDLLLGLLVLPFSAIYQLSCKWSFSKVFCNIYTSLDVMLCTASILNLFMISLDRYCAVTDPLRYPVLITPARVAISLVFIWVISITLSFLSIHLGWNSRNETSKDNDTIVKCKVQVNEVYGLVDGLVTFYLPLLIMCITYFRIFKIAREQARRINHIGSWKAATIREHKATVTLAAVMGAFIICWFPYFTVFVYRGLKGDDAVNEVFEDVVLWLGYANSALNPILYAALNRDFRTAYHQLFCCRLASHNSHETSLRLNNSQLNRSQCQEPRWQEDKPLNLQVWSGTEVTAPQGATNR

Cavia porcellus [15] = species: Cavia porcellus; assay: Mean maximum temperature drop on SK & F 99101H (-2.23(0.13)) -induced Hypothermia at 8 hr postdose treatment(** p< 0.01 vs SK & F 99101H controls).; format: functional; method in brief: as §1
Cavia porcellus [16] = species: Cavia porcellus; assay: Compound was tested for % of SK & F 99101H controls on induced Hypothermia at 24 hr postdose treatment.; format: functional; method in brief: as §1
Cavia porcellus [17] = species: Cavia porcellus; assay: Mean maximum temperature drop on SK & F 99101H (-1.72(0.09)) -induced Hypothermia at 2 hr postdose treatment(**p< 0.01 vs SK & F 99101H controls).; format: functional; method in brief: as §1
[18] = target: Alpha-2A adrenergic receptor (Homo sapiens, UniProt P08913); assay: Compound was tested for binding affinity against human cloned Alpha-2A adrenergic receptor; method in brief: as §3
Sequence of Alpha-2A adrenergic receptor (P08913 whole entry): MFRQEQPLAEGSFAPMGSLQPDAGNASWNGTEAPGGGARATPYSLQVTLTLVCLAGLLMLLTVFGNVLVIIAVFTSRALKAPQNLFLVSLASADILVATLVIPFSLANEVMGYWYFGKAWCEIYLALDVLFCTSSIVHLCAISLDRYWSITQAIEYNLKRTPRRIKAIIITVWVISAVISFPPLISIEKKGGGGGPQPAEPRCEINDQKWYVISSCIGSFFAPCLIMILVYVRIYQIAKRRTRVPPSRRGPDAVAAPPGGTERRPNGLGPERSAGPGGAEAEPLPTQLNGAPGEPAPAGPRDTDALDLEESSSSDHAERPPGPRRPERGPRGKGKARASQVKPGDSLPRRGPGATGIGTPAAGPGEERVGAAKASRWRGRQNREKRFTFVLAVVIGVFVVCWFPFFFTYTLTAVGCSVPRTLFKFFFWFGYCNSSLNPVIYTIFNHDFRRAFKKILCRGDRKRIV

[19] = target: T2, Serotonin 1 receptors; 5-HT1B & 5-HT1D (Homo sapiens); settings: Cavia porcellus; remark: listed apart in the source
[20] = target: Beta-2 adrenergic receptor (Homo sapiens, UniProt P07550); assay: Compound was tested for binding affinity against human cloned Beta-2 adrenergic receptor; method in brief: as §3
D(3) dopamine receptor = D(3) dopamine receptor (Homo sapiens, UniProt P35462); assay: Compound was tested for binding affinity against human cloned Dopamine receptor D3
Method in brief: (§5)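 Human D2 or D3 receptors expressed in CHO cells, displacement of [3H]spiperone, giving pKi. Incubated 30–45 min at 37 °C with a range of test concentrations. Filtered, washed with ice-cold buffer, bound label counted by scintillation.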

[21] = target: 5-hydroxytryptamine receptor 1A (Homo sapiens, UniProt P08908); assay: Compound was tested for binding affinity against human 5-hydroxytryptamine 1A receptor; method in brief: as §4
Sequence of 5-hydroxytryptamine receptor 1A (P08908 whole entry): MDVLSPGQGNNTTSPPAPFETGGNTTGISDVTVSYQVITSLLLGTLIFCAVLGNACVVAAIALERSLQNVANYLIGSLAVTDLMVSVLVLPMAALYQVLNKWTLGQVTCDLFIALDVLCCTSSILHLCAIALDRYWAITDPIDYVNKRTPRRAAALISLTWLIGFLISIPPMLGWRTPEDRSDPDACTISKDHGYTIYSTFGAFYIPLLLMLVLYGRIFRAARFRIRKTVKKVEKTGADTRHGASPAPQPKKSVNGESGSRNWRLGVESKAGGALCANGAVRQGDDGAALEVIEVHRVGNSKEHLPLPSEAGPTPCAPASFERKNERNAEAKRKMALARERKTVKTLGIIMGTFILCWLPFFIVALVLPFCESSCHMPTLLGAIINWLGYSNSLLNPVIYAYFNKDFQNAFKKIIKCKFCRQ

[22] = target: Serotonin 4 (5-HT4) receptor (Sus scrofa, UniProt Q6Q253); assay: Compound was tested for binding affinity against piglet hippocampus 5-hydroxytryptamine 4 receptor; format: tissue-based
Method in brief: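 pKi from displacement of [125I]SB-207710 in piglet hippocampus. Radioligand and a range of test concentrations incubated 30–45 min at 37 °C, then rapidly filtered, washed with ice-cold buffer and counted by scintillation.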

Cavia porcellus [23] = species: Cavia porcellus; assay: as §2; format: functional; method in brief: as §1; remark: listed apart in the source
[24] = target: Alpha-2B adrenergic receptor (Mus musculus, UniProt P30545); assay: Compound was tested for binding affinity against Alpha-2B adrenergic receptor (NG 108-15 cells) using [3H]RX-821002) as radioligand; format: cell-based; method in brief: as §3
[25] = target: T2, Serotonin 1 receptors; 5-HT1B & 5-HT1D (Homo sapiens); settings: Cavia porcellus; 0.3 mg/kg
[26] = target: Muscarinic acetylcholine receptor M1 (Homo sapiens, UniProt P11229); assay: Compound was tested for binding affinity against human cloned Muscarinic acetylcholine receptor M1; method in brief: as §3
Sequence of Muscarinic acetylcholine receptor M1 (P11229 whole entry): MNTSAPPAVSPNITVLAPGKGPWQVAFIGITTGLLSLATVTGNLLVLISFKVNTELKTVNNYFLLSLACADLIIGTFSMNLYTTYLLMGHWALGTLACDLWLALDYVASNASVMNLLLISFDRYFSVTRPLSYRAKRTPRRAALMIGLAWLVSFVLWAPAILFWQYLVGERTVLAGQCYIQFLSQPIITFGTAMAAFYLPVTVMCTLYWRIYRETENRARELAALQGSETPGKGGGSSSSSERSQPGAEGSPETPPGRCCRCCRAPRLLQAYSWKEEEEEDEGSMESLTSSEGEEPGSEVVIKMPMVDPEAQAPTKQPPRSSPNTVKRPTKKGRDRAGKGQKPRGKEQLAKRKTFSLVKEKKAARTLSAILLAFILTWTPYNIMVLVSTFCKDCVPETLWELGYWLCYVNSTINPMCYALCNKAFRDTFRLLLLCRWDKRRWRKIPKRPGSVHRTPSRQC

[27] = target: Beta-1 adrenergic receptor (Homo sapiens, UniProt P08588); assay: Compound was tested for binding affinity against human cloned Beta-1 adrenergic receptor; method in brief: as §3
Sequence of Beta-1 adrenergic receptor (P08588 whole entry): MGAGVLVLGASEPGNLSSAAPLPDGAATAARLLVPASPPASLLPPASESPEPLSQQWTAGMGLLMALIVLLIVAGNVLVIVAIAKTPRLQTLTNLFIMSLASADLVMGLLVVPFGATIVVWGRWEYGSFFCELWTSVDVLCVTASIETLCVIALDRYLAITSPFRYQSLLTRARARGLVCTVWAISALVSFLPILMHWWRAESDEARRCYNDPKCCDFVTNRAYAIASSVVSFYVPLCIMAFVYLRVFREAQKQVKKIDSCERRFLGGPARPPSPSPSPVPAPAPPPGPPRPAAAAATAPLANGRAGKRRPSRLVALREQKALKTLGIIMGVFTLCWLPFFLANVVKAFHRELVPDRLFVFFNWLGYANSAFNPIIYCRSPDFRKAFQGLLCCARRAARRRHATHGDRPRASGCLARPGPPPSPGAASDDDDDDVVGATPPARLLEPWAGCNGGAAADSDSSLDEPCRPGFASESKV

[28] = target: T2, Serotonin 1 receptors; 5-HT1B & 5-HT1D (Homo sapiens); settings: Cavia porcellus; remark: listed apart in the source
Cavia porcellus [29] = species: Cavia porcellus; assay: Compound was tested for % of SK & F 99101H controls on induced Hypothermia at 2 hr postdose.; format: functional; method in brief: as §1
Cavia porcellus [30] = species: Cavia porcellus; assay: Mean maximum temperature drop on SK & F 99101H (-1.73(0.17)) -induced Hypothermia at 4 hr postdose treatment(** p< 0.01 vs SK & F 99101H controls).; format: functional; method in brief: as §1
Cavia porcellus [31] = species: Cavia porcellus; assay: Compound was tested for % of SK & F 99101H controls on induced Hypothermia at 8 hr postdose treatment.; format: functional; method in brief: as §1
D(2) dopamine receptor = D(2) dopamine receptor (Homo sapiens, UniProt P14416); assay: Compound was tested for binding affinity against human cloned Dopamine receptor D2; method in brief: as §5
Sequence of D(2) dopamine receptor (P14416 whole entry): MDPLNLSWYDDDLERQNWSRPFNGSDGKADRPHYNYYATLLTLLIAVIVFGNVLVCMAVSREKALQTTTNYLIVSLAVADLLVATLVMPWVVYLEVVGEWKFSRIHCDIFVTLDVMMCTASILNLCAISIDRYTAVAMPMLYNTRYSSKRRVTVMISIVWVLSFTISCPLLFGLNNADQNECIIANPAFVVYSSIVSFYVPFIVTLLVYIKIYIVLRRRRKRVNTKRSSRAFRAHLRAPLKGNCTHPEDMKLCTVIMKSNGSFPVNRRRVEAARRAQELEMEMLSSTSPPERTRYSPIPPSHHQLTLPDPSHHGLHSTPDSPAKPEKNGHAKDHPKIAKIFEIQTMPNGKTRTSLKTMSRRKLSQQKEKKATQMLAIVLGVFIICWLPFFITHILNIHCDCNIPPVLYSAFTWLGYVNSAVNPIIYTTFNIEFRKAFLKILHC

Cavia porcellus [32] = assay: Body temperature drop at 4.6 mg/kg po dosage in Guinea pig.; format: functional
[33] = target: Alpha-1A adrenergic receptor (Rattus norvegicus, UniProt P43140); assay: Compound was tested for binding affinity against Alpha-1A adrenergic receptor (rat submaxillary gland); method in brief: as §3
Cavia porcellus [34] = species: Cavia porcellus; assay: Effect on SK & F 99101H (-2.60(1.37) -induced Hypothermia at 24 hr postdose treatment in guinea pig(** p< 0.01 vs SK & F 99101H controls).; format: functional; method in brief: as §1
[35] = target: 5-hydroxytryptamine receptor 1F (Homo sapiens, UniProt P30939); assay: Compound was tested for binding affinity against human 5-hydroxytryptamine 1F receptor; method in brief: as §4
Sequence of 5-hydroxytryptamine receptor 1F (P30939 whole entry): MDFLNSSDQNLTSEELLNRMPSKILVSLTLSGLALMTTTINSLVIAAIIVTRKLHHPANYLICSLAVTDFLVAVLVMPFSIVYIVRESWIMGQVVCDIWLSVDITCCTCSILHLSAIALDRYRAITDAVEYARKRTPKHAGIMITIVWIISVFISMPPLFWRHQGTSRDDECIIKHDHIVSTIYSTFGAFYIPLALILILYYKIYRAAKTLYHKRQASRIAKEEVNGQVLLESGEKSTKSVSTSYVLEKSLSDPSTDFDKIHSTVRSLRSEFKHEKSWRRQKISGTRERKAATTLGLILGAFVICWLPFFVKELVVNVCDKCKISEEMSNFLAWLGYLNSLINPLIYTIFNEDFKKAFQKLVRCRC

Cavia porcellus [36] = assay: Body temperature drop at 22 mg/kg po dosage in Guinea pig; format: functional
Cavia porcellus [37] = species: Cavia porcellus; assay: Body temperature drop at SK & F 99101H positive control dose (* p< 0.01 vs vehicle/vehicle controls) in Guinea pig.; format: functional
Cavia porcellus [38] = assay: Body temperature drop at 10 mg/kg po dosage in Guinea pig.; format: functional
[39] = target: T2, Serotonin 1 receptors; 5-HT1B & 5-HT1D (Homo sapiens); settings: Cavia porcellus; remark: listed apart in the source
[40] = target: T2, Serotonin 1 receptors; 5-HT1B & 5-HT1D (Homo sapiens); settings: Cavia porcellus; remark: listed apart in the source
[41] = target: 5-hydroxytryptamine receptor 2C (Homo sapiens, UniProt P28335); assay: Compound was tested for binding affinity against human 5-hydroxytryptamine 2C receptor
Sequence of 5-hydroxytryptamine receptor 2C (P28335 whole entry): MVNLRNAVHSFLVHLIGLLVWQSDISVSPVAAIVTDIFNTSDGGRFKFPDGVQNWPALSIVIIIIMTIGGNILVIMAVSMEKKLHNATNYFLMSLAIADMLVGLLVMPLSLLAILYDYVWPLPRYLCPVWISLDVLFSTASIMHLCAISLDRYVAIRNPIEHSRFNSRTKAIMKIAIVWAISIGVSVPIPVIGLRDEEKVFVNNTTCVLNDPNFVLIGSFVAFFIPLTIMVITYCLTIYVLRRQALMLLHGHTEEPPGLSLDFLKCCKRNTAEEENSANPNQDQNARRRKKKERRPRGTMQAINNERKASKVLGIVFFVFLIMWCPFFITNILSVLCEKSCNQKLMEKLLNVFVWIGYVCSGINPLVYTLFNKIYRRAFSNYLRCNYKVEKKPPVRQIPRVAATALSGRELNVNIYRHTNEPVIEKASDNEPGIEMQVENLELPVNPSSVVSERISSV
Method in brief: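 Competition binding against human cloned 5-HT2C receptor expressed in HEK 293 cells. [3H]mesulergine was the radioligand. Incubation in 50 mM Tris-HCl (pH 7.7 at 25 °C) with a range of test concentrations for 30–45 min at 37 °C. Samples were rapidly filtered, washed with ice-cold buffer, and counted by scintillation. pKi is given as mean (SEM, n) or as individual values where n = 2.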

[42] = target: T2, Serotonin 1 receptors; 5-HT1B & 5-HT1D (Homo sapiens); settings: Cavia porcellus; 10.0 mg/kg

Sequence of 5-hydroxytryptamine receptor 1D (P28221 whole entry): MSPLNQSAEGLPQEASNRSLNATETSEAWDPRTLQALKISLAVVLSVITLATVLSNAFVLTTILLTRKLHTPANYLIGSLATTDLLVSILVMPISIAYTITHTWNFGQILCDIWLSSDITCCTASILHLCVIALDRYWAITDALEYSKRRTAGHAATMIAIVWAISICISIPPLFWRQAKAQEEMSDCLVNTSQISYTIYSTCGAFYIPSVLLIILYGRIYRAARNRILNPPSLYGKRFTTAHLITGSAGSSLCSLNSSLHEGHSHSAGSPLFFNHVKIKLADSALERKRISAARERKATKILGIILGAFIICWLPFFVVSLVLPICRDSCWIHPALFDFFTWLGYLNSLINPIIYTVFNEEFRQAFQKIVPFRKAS
T1 sequence (P28222 whole entry): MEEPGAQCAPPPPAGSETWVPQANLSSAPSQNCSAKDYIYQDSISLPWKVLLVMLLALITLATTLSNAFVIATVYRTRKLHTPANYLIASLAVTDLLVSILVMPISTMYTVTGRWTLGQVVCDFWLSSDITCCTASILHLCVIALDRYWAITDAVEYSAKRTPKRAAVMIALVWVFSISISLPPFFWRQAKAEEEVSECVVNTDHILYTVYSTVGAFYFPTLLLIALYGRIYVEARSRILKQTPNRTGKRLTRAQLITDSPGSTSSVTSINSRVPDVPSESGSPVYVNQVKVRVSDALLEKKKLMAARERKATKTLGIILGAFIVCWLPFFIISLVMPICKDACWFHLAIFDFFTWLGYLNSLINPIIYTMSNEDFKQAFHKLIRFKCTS

Cc1nc(-c2ccc(-c3ccc(C(=O)Nc4cc5c(c(OCCN(C)C)c4)OCC5)cc3)c(C)c2)no1
pKi [1]: 8.80 | pKi [2]: 7.60 | [35S]GTPγS binding stimulation [3]: 207% | pKi [4]: 7.30

COc1ccc(NC(=O)c2ccc(-c3ccc(-c4noc(C)n4)cc3C)cc2)cc1CCCN(C)C
pKi [1]: 8.50 | pKi [2]: 7.00 | [35S]GTPγS binding stimulation [3]: -44% | pKi [4]: 8.20

COc1ccc(NC(=O)c2ccc(Br)c(C)c2)cc1N1CCN(C)CC1
pKi [1]: 8.20 | pKi [2]: 7.90 | pKi [4]: 6.70

COc1cc2c(cc1OCCN(C)C)N(C(=O)c1ccc(-c3ccc(-c4noc(C)n4)cc3C)cc1)CC2
pKi [1]: 9.30 | pKi [2]: 8.30 | pKi [4]: 6.50

COc1ccc(NC(=O)c2ccc(-c3ccc(-c4noc(C)n4)cc3C)cc2)cc1NCCN(C)C
pKi [1]: 8.60 | pKi [2]: 7.40 | [35S]GTPγS binding stimulation [3]: 108% | pKi [4]: 8.30

Cc1nc(-c2ccc(-c3ccc(C(=O)N4CCc5cc6c(cc54)C4(CCN(C)CC4)CO6)cc3)c(C)c2)no1 [SB-224289]
Body temp drop (Cavia porcellus [5]): -0.53 °C | Body temperature drop (Cavia porcellus [6]): -0.23 °C | Control (Cavia porcellus [7]): 43% | Control [8]: 52% | pKi [9]: < 6.00 | Control [10]: 85% | Degrees Centigrade [11]: -1 °C | pKi [12]: < 6.00 | Degrees Centigrade [13]: -1.63 °C | pKi (Histamine H1 receptor): < 6.00 | pKi [14]: < 5.00 | pKi (Histamine H2 receptor): < 6.00 | Body temp drop (Cavia porcellus [15]): -1.1 °C | Control (Cavia porcellus [16]): 50% | Body temp drop (Cavia porcellus [17]): -0.38 °C | pKi [18]: < 6.00 | Body temp drop [19]: -0.67 °C | pKi [20]: < 6.00 | pKi (D(3) dopamine receptor): < 6.00 | pKi [21]: < 5.50 | pKi [22]: < 6.00 | Control (Cavia porcellus [23]): 15% | pKi [24]: < 6.00 | Control [25]: 93% | Simulation [3]: -62% | pKi [26]: < 6.00 | pKi [27]: < 6.00 | Degrees Centigrade [28]: -1.77 °C | Control (Cavia porcellus [29]): 22% | Body temp drop (Cavia porcellus [30]): -0.27 °C | pKi [4]: 5.80 | Control (Cavia porcellus [31]): 48% | pKi (D(2) dopamine receptor): < 6.00 | Body temperature drop (Cavia porcellus [32]): -0.05 °C | pKi [33]: < 6.00 | Body temp drop (Cavia porcellus [34]): -1.31 °C | pKi [35]: < 5.00 | Body temperature drop (Cavia porcellus [36]): -0.03 °C | Mean maximumtemp drop (Cavia porcellus [37]): -2 °C | Body temperature drop (Cavia porcellus [38]): -0.03 °C | Body temperature drop [39]: -1.92 °C | Body temperature drop [40]: -0.12 °C | pKi [41]: 6.20 | Control [42]: 35%
